From ChEMBL document CHEMBL1125266, “Tyrphostins. 2. Heterocyclic and alpha-substituted benzylidenemalononitrile tyrphostins as potent inhibitors of EGF receptor and ErbB2/neu tyrosine kinases” (J Med Chem, 1991)

Experiments:
[1] = tested on: NIH3T3; test: (§1) Inhibition of HER14 serum dependent cell proliferation without EGF; details: Mus musculus
[2] = biological target: T1, Epidermal growth factor receptor (Homo sapiens, UniProt P00533); test: Inhibition of polyGAT phosphorylation
[3] = tested on: NIH3T3; test: Inhibition of HER14 (human EGFR overexpressing NIH3T3) cell growth in the absence of EGF.; format: functional, Mus musculus
Outline: (§2)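 Serum-starved HER14 cells (NIH3T3 stably overexpressing EGF receptor) were given inhibitor at least 6-8 h before serum stimulation, with no EGF added. Inhibitor-containing medium was replaced every 24 h. Three parallel wells were used per concentration, and the IC50 for inhibition of serum-supported growth was determined.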

[4] = biological target: Receptor tyrosine-protein kinase erbB-2 (Homo sapiens, UniProt P04626); test: In vitro inhibition of ERBB2 receptor kinase autophosphorylation.
Receptor tyrosine-protein kinase erbB-2, sequence (P04626 whole entry): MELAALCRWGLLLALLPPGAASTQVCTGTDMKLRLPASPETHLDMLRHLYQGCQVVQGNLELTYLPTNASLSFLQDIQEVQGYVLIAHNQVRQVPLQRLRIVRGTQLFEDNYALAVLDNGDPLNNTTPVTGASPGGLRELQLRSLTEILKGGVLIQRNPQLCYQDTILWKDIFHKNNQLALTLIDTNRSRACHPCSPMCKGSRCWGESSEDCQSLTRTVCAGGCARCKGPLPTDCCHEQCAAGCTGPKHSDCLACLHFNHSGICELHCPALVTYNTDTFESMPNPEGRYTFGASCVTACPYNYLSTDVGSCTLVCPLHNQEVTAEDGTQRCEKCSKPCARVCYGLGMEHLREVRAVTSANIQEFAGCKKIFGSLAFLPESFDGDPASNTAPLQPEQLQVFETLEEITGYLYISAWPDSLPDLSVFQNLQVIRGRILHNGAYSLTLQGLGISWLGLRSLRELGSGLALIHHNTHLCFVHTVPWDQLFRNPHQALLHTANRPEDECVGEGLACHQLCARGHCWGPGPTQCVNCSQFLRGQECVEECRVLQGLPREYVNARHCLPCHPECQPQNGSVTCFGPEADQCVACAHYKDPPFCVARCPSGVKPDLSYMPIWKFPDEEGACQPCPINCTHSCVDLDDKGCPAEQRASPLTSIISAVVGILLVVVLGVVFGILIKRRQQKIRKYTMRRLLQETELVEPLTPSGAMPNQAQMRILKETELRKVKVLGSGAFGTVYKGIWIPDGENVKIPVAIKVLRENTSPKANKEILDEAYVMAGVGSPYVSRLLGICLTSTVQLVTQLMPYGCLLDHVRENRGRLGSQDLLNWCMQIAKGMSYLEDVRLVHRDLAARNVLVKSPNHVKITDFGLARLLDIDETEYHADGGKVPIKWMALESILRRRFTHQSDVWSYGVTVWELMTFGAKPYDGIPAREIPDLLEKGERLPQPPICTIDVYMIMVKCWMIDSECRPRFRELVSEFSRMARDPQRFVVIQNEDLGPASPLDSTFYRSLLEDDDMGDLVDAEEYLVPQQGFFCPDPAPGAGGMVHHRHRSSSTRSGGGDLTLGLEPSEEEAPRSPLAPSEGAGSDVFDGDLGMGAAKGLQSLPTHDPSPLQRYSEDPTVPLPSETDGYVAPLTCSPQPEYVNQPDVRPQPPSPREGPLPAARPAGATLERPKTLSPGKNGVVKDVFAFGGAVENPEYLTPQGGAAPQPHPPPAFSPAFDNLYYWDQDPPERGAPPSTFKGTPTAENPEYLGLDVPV

[5] = biological target: T1, Epidermal growth factor receptor; test: In vitro inhibition of HER1 autophosphorylation.
[6] = tested on: NIH3T3; test: as §1; format: functional, Mus musculus; outline: as §2
[7] = biological target: T1, Epidermal growth factor receptor; test: Inhibition of epidermal growth factor receptor autophosphorylation
[8] = tested on: NIH3T3; test: as §1; format: functional, cell-based; details: Mus musculus; outline: as §2

T1 sequence (P00533 whole entry): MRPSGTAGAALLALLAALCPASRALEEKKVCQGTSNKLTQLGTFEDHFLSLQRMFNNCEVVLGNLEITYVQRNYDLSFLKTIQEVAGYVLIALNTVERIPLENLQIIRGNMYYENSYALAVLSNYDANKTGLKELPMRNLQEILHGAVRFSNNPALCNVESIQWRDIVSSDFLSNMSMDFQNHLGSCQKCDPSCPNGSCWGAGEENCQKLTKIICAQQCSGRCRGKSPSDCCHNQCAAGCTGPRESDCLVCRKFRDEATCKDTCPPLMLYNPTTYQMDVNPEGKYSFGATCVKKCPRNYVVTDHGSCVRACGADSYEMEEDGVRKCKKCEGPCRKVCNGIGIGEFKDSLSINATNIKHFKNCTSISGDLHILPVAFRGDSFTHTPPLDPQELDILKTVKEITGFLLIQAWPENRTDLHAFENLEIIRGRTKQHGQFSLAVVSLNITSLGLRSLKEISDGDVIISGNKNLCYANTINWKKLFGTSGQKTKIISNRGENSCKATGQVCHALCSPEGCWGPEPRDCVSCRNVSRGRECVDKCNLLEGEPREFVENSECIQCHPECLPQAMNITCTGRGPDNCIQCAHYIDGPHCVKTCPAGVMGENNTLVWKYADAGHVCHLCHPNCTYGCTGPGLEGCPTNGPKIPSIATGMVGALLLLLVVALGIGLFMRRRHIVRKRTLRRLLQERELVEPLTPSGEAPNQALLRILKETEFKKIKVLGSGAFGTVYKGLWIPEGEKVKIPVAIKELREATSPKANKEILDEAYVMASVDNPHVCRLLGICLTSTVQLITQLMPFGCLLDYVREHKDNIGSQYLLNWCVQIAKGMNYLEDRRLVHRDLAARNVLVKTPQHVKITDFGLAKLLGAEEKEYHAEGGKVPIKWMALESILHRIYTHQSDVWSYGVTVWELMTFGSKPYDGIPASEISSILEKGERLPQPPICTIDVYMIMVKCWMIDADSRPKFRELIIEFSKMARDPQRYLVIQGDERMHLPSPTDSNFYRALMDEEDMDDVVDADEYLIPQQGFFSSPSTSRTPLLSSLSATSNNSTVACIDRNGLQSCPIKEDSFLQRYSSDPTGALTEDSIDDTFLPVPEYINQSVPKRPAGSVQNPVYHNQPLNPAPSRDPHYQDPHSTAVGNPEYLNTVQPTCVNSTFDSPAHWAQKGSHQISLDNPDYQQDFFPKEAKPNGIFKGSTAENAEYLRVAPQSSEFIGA

| Structure (SMILES) | IC50 [2] [µM] | IC50 [4] [µM] | IC50 [5] [µM] | further results |
| --- | --- | --- | --- | --- |
| N#CC(C#N)=Cc1ccc2[nH]ccc2c1 |  |  |  | IC50 [1]: 12 µM |
| N#CC(C#N)=Cc1ccco1 | > 1250 |  |  |  |
| N#C/C(=C\c1ccc(O)c(O)c1)C(=O)N1CCc2ccccc21 | 2.1 | 4.9 | 12 | IC50 [3]: 100 µM |
| Cc1cc(C)c(C(=O)/C(C#N)=C/c2ccc(O)c(O)c2)c(C)c1 | 10.7 | 50 | 24 |  |
| COc1ccc(C=C(C#N)C#N)cc1F | 800 |  |  |  |
| N#C/C(=C\c1ccc(O)c(O)c1)C(=O)N1CCN(c2ccccc2)CC1 | 4.3 | 49 | 55 |  |
| N#C/C(=C\c1ccc(O)c(O)c1)C(=O)NCCCCc1ccccc1 | 1.1 | > 500 | 5 | IC50 [3]: 10 µM |
| N#CC(C#N)=C1CCc2cc(O)c(O)cc21 | 0.5 |  |  | Inhibition [6]: >150% |
| COc1ccc(NC(=O)/C(C#N)=C/c2ccc(O)c(O)c2)c(OC)c1 |  | > 166 |  |  |
| N#CC(C#N)=Cc1cccnc1 | 225 |  |  |  |
| CSc1ccc(C=C(C#N)C#N)cc1 | > 625 |  |  |  |
| N#C/C(=C\c1ccc(O)c(O)c1)C(=O)NCCCc1ccccc1 | 0.7 | 35 | 0.7 | IC50 [3]: 25 µM |
| N#CC(C#N)=C1C(=O)Nc2ccc(O)cc21 | 12.5 |  |  |  |
| CC(=O)Nc1ccc(C=C(C#N)C#N)cc1 | > 325 |  |  |  |
| N#CC(C#N)=C1C(=O)Nc2ccc([N+](=O)[O-])cc21 | 40 |  |  |  |
| N#C/C(=C\c1ccc(O)c(O)c1)C(=O)c1ccccc1 | 1.3 | 18 | 14 | IC50 [3]: 120 µM |
| N#CC(C#N)=Cc1ccc(S(=O)(=O)O)o1 | > 250 |  |  |  |
| C[S+]([O-])c1ccc(C=C(C#N)C#N)cc1 (centres undefined) | 1800 |  |  |  |
| N#C/C(=C\c1ccc(O)c(O)c1)C(=O)NCCc1ccccc1 | 0.93 | 23 | < 0.625 |  |
| CCOC(=O)C(Cc1ccccc1)NC(=O)/C(C#N)=C/c1ccc(O)c(O)c1 (centres undefined) | 1.53 | > 333 | 49 |  |
| N#C/C(=C\c1ccc(O)c(O)c1)C(=O)NC1CCCCC1 | 1.6 | 17 | 5.9 | IC50 [3]: 50 µM |
| N#C/C(=C\c1ccc(O)c(O)c1)C(=O)NCc1ccccc1 |  | 13.5 |  | IC50 [3]: 25 µM |

| Structure (SMILES) | IC50 [2] [µM] | IC50 [4] [µM] | IC50 [5] [µM] | further results |
| --- | --- | --- | --- | --- |
| N#C/C(=C\c1ccc(O)c(O)c1)C(=O)c1ccc(O)c(O)c1 | 0.37 | 18 | 5 | IC50 [6]: > 50 µM |
| N#C/C(=C\c1ccc(O)c(O)c1)C(=O)Nc1ccccc1Cl | 1.1 | 57 | 2.1 | IC50 [3]: 12 µM |
| N#CC(C#N)=Cc1ccc(C#N)cc1 | 1400 |  |  |  |
| N#C/C(=C\c1ccc(O)c(O)c1)C(=O)c1ccc(F)cc1 | 0.56 | 13.6 |  | IC50 [6]: 80 µM; IC50 [7]: 5.1 µM |
| N#C/C(=C\c1ccc(O)c(O)c1)C(=O)c1cccs1 | 3.1 | 35 | 31 |  |
| N#CC(C#N)=C1CCCc2c(O)cccc21 | 1200 |  |  |  |
| Cc1ccc(C(=O)/C(C#N)=C/c2ccc(O)c(O)c2)cc1 | 0.88 | 10 | 15 | IC50 [3]: 100 µM |
| N#C/C(=C\c1ccc(O)c(O)c1)C(=O)c1ccccc1Cl | 1.54 | 12 | 6.6 |  |
| Cc1cccc(C)c1NC(=O)/C(C#N)=C/c1ccc(O)c(O)c1 | 5.1 | 34 | 10.3 | IC50 [3]: > 20 µM |
| N#CC(C#N)=C1C(=O)Nc2cc(O)c(O)cc21 | 2.5 |  |  |  |
| COc1ccc(CCNC(=O)/C(C#N)=C/c2ccc(O)c(O)c2)cc1OC | 1.7 |  |  |  |
| N#C/C(=C\c1ccc(O)c(O)c1)C(=O)Nc1ccccc1 |  | 42 |  | IC50 [3]: > 50 µM |
| COc1cc2c(cc1O)NC(=O)C2=C(C#N)C#N | 60 |  |  |  |
| CC(NC(=O)/C(C#N)=C/c1ccc(O)c(O)c1)c1ccccc1 (stereo in doubt; 44) | 0.4 | 37 | 2.5 | IC50 [3]: 10 µM |
| N#CC(C#N)=C(N)/C(C#N)=C/c1ccc2[nH]ccc2c1 | 820 |  |  | IC50 [6]: >>100 uM; IC50 [8]: 7 µM |
| N#C/C(=C\c1ccc(O)c(O)c1)C(=O)N1CCCCC1 | > 1000 |  |  |  |
| CC(NC(=O)/C(C#N)=C/c1ccc(O)c(O)c1)c1ccccc1 (stereo in doubt; 50) | 0.86 |  |  |  |
| N#CC(C#N)=C1CCc2c1ccc(O)c2O | 7 |  |  |  |
| CN1C(=O)C(=C(C#N)C#N)c2cc(O)ccc21 | 26 |  |  |  |
| N#C/C(=C\c1ccc(O)c(O)c1)C(=O)c1ccc([N+](=O)[O-])cc1 | 2.3 | 3 | 11 | IC50 [3]: <<20 uM |
| N#CC(C#N)=Cc1ccc2c(c1)CCN2Cc1ccccc1 | > 2500 |  |  |  |
| N#C/C(=C\c1ccc(O)c(O)c1)C(N)=O |  | 6.4 | 4.5 | IC50 [3]: 60 µM |
